Measurements from ChEMBL document CHEMBL1799920, “Total synthesis and pharmacological characterization of solomonsterol A, a potent marine pregnane-X-receptor agonist endowed with anti-inflammatory activity” (J Med Chem, 2011).
Activity calls are given as the source filed them. No cut-off for these calls is given here.

What was measured:
[1] = tested on: Mus musculus; test: Antiinflammatory activity against trinitrobenzenesulfonic acid-induced colitis in human PXR expressing transgenic C57/BL6 mouse assessed as decrease in cellular infiltrate in colon at 10 mg/kg, po qd administered 3 days before TNBS challenge measured after 7 days; type: functional, organism-based; design: dose 10 mg/kg; settings: C57Bl/6
Outline: (§1)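 TNBS colitis in male hPXR mice (human PXR on mouse PXR-null background). After a 16 h fast and light ketamine/xylazine i.p. anesthesia, mice received TNBS 0.5 mg/mouse in 50% ethanol intrarectally by catheter. Dosing was 10 mg/kg orally once daily, dissolved in DMSO and diluted in 1% methylcellulose, starting 3 days before TNBS. Colons were taken 4 days after TNBS and stained with H&E. n = 6–7.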

[2] = tested on: Mus musculus; test: Antiinflammatory activity against trinitrobenzenesulfonic acid-induced colitis in human PXR expressing transgenic C57/BL6 mouse assessed as decrease in evidence of mucosal hemorrhage damage at 10 mg/kg, po qd administered 3 days before TNBS challenge measured after 7 days; type: functional, organism-based; design: dose 10 mg/kg; settings: C57Bl/6
Outline: (§2)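 hPXR male mice were fasted 16 h and given TNBS intrarectally (0.5 mg/mouse in 50% ethanol). Oral 10 mg/kg once daily (DMSO stock diluted in 1% methylcellulose) began 3 days before TNBS; vehicle controls received 1% methylcellulose. Four days after TNBS, colon macroscopic appearance was graded blind for induration, edema, thickness and mucosal hemorrhage. n = 6–7.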

[3] = tested on: Mus musculus; test: Antiinflammatory activity against trinitrobenzenesulfonic acid-induced colitis in human PXR expressing transgenic C57/BL6 mouse assessed as increase in TGF-beta1 protein level in colon at 10 mg/kg, po qd after 5 days; settings: C57Bl/6
[4] = tested on: Mus musculus; test: Antiinflammatory activity against trinitrobenzenesulfonic acid-induced colitis in human PXR expressing transgenic C57/BL6 mouse assessed as decrease in presence of indurations in colon at 10 mg/kg, po qd administered 3 days before TNBS challenge measured after 7 days; type: functional, organism-based; design: dose 10 mg/kg; settings: C57Bl/6; outline: as §2
[5] = tested on: Mus musculus; test: Antiinflammatory activity against trinitrobenzenesulfonic acid-induced colitis in human PXR expressing transgenic C57/BL6 mouse assessed as increase in IL-10 protein level in colon at 10 mg/kg, po qd after 5 days by ELISA; type: functional, organism-based; design: dose 10 mg/kg; settings: C57Bl/6
Outline: (§3)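 TNFα and IL-10 were measured by ELISA in colon homogenates (T-PER lysis, 10,000g for 15 min at 4 °C) from TNBS-colitic hPXR mice. Mice were dosed orally at 10 mg/kg once daily in DMSO/1% methylcellulose, starting 3 days before intrarectal TNBS (0.5 mg/mouse). Values were normalized to protein; mean ± SE, 6–7 mice/group.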

[6] = target: T1, Nuclear receptor subfamily 1 group I member 2 (Homo sapiens, UniProt O75469); test: Transactivation of human PXR expressed in HepG2 cells after 18 hrs by luciferase reporter gene assay; type: cell-based
T1 sequence (O75469 whole entry): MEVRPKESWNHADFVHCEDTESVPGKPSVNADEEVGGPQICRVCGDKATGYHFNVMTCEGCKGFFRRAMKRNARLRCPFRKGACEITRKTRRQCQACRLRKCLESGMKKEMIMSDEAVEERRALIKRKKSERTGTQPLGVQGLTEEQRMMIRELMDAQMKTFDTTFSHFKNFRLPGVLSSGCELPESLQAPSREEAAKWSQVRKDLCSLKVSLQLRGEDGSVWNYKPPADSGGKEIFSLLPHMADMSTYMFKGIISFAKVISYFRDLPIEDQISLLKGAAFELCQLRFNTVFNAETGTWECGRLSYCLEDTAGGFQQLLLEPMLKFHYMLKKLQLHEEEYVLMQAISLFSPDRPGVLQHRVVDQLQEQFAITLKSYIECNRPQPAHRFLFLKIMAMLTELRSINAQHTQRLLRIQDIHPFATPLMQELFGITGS
Outline: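 HepG2 cells were transiently transfected with pSG5-PXR, pSG5-RXR, pCMV-βgal and a CYP3A4-promoter luciferase reporter. 48 h after transfection, cells were stimulated for 18 h at 0.1, 1 and 10 μM. Luciferase was normalised to β-galactosidase; n = 4. Relative EC50 from n = 3.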

[7] = tested on: Mus musculus; test: Antiinflammatory activity against trinitrobenzenesulfonic acid-induced colitis in human PXR expressing transgenic C57/BL6 mouse assessed as decrease in TNF-alpha protein level in colon at 10 mg/kg, po qd after 5 days by ELISA; type: functional, organism-based; design: dose 10 mg/kg; settings: C57Bl/6; outline: as §3
[8] = tested on: Mus musculus; test: Antiinflammatory activity against trinitrobenzenesulfonic acid-induced colitis in human PXR expressing transgenic C57/BL6 mouse assessed as decrease in weight loss at 10 mg/kg, po qd administered 3 days before TNBS challenge measured after 7 days; type: functional, organism-based; design: dose 10 mg/kg; settings: C57Bl/6
Outline: (§4)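 Clinical read-outs in hPXR mice with TNBS colitis (0.5 mg/mouse intrarectally in 50% ethanol after a 16 h fast). Oral dosing at 10 mg/kg once daily (DMSO diluted in 1% methylcellulose) started 3 days before TNBS. Diarrhea was scored and body weight recorded, weight expressed as delta percentage versus the day before TNBS; sacrifice was 4 days after TNBS. n = 6–7.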

[9] = tested on: Mus musculus; test: Antiinflammatory activity against trinitrobenzenesulfonic acid-induced colitis in human PXR expressing transgenic C57/BL6 mouse assessed as induction of CYP3A11 mRNA expression in colon at 10 mg/kg, po qd after 5 days by quantitative RT-PCR; type: functional, organism-based; design: dose 10 mg/kg; settings: C57Bl/6
Outline: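 Cyp3A11 mRNA in colon of TNBS-colitic hPXR mice was measured by SYBR Green qPCR (50 ng template, 0.2 μM primers). Cycling was 95 °C for 2 min, then 40 cycles of 95/55/72 °C, with each reaction run in triplicate. Expression was calculated by ΔΔCT against GAPDH relative to untreated control. Mean ± SE, 5 mice/group.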

[10] = tested on: Mus musculus; test: Antiinflammatory activity against trinitrobenzenesulfonic acid-induced colitis in human PXR expressing transgenic C57/BL6 mouse assessed as decrease in occurrence of diarrhea at 10 mg/kg, po qd administered 3 days before TNBS challenge measured after 7 days; type: functional, organism-based; design: dose 10 mg/kg; settings: C57Bl/6; outline: as §4
[11] = tested on: THP-1; test: Inhibition of NF-kappaB p65 DNA binding activity in LPS-stimulated human THP1 cells at 10 uM after 3 hrs by electrophoretic mobility shift assay; type: cell-based
Outline: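 THP-1 cells were pretreated with compound (10 μM) or vehicle for 3 h, then LPS 1 μg/mL was added for 20 h. Nuclear extracts were incubated with biotinylated NF-κB probe for 20 min at room temperature, run on a 6% native gel and detected by chemiluminescence. Specificity was checked by cold-probe competition and p65 antibody supershift. Three independent experiments.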

[12] = tested on: Mus musculus; test: (§5) Antiinflammatory activity against trinitrobenzenesulfonic acid-induced colitis in human PXR expressing transgenic C57/BL6 mouse assessed as decrease in appearance of epithelial erosions in colon at 10 mg/kg, po qd administered 3 days before TNBS challenge measured after 7 days by haematoxylin/eosin staining; type: functional, organism-based; design: dose 10 mg/kg; settings: C57Bl/6; outline: as §1
[13] = tested on: Mus musculus; test: Antiinflammatory activity against trinitrobenzenesulfonic acid-induced colitis in human PXR expressing transgenic C57/BL6 mouse assessed as decrease in MIP-1alpha protein level in colon at 10 mg/kg, po qd after 5 days; type: functional, organism-based; design: dose 10 mg/kg; settings: C57Bl/6
[14] = tested on: Mus musculus; test: Antiinflammatory activity against trinitrobenzenesulfonic acid-induced colitis in human PXR expressing transgenic C57/BL6 mouse assessed as decrease in IL-12p70 protein level in colon at 10 mg/kg, po qd after 5 days; type: functional, organism-based; design: dose 10 mg/kg; settings: C57Bl/6
[15] = tested on: Mus musculus; test: Antiinflammatory activity against trinitrobenzenesulfonic acid-induced colitis in human PXR expressing transgenic C57/BL6 mouse assessed as decrease in microscopic colon damage at 10 mg/kg, po qd administered 3 days before TNBS challenge measured after 7 days; type: functional, organism-based; design: dose 10 mg/kg; settings: C57Bl/6
Outline: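 Microscopic colon damage in the prophylactic TNBS model in hPXR mice: oral 10 mg/kg daily, in DMSO/1% methylcellulose, from 3 days before intrarectal TNBS (0.5 mg/mouse in 50% ethanol). Colons were collected at day 4 post-TNBS, formalin-fixed, paraffin-embedded and H&E-stained, then graded blind on a 0–4 scale (leukocyte infiltration, vascular density, wall thickening, goblet cell loss). n = 6–7.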

[16] = tested on: Mus musculus; test: Antiinflammatory activity against trinitrobenzenesulfonic acid-induced colitis in human PXR expressing transgenic C57/BL6 mouse assessed as decrease in colonic myeloperoxidase activity at 10 mg/kg, po qd after 5 days using trimethylbenzidine as substrate by spectrophotometry; type: functional, organism-based; design: dose 10 mg/kg; settings: C57Bl/6
Outline: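 Colon myeloperoxidase from TNBS-colitic hPXR mice given oral 10 mg/kg daily. Colon was lysed in T-PER and minced, then centrifuged at 10,000g for 15 min at 4 °C. After two freeze/thaw cycles, MPO in the homogenate was measured spectrophotometrically with TMB substrate and normalized to protein. Mean ± SE, 6–7 mice/group.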

[17] = tested on: Mus musculus; test: Antiinflammatory activity against trinitrobenzenesulfonic acid-induced colitis in human PXR expressing transgenic C57/BL6 mouse assessed as decrease in thickness of colon at 10 mg/kg, po qd administered 3 days before TNBS challenge measured after 7 days; type: functional, organism-based; design: dose 10 mg/kg; settings: C57Bl/6; outline: as §2
[18] = tested on: Mus musculus; test: as §5, with “submucosal edema” for “epithelial erosions”; type: functional, organism-based; design: dose 10 mg/kg; settings: C57Bl/6; outline: as §1
[19] = tested on: Mus musculus; test: Antiinflammatory activity against trinitrobenzenesulfonic acid-induced colitis in human PXR expressing transgenic C57/BL6 mouse assessed as decrease in edema of colon at 10 mg/kg, po qd administered 3 days before TNBS challenge measured after 7 days; type: functional, organism-based; design: dose 10 mg/kg; settings: C57Bl/6; outline: as §2
[20] = tested on: Mus musculus; test: Antiinflammatory activity against trinitrobenzenesulfonic acid-induced colitis in human PXR expressing transgenic C57/BL6 mouse assessed as decrease in INF-gamma protein level in colon at 10 mg/kg, po qd after 5 days; type: functional, organism-based; design: dose 10 mg/kg; settings: C57Bl/6

Q: What does the source list for `CO[C@H]1/C=C/O[C@@]2(C)Oc3c(C)c(O)c4c(O)c(c5c(nc6cc(C)ccn65)c4c3C2=O)NC(=O)/C(C)=C\C=C\[C@H](C)[C@H](O)[C@@H](C)[C@@H](O)[C@@H](C)[C@H](OC(C)=O)[C@@H]1C` [RIFAXIMIN]?
A: Activity [1]: Active; Activity [2]: Active; Activity [3]: Active; Activity [4]: Active; Activity [5]: Active; EC50 [6]: 2200 nM; Activity [7]: Active; Activity [8]: Active; Activity [9]: Active; Activity [10]: Active; Activity [11]: Active; Activity [12]: Active; Activity [13]: Active; Activity [14]: Active; Activity [15]: Active; Activity [16]: Active; Activity [17]: Active; Activity [18]: Active; Activity [19]: Active; Activity [20]: Active
